For 2 compounds, IC50 results are on record in BindingDB's records for doi:10.1021/jm060468y (Johannes Gutenberg University, 2006).

The target of this experiment is T1, E-selectin (Homo sapiens, UniProt P16581).
T1 sequence (P16581 whole entry): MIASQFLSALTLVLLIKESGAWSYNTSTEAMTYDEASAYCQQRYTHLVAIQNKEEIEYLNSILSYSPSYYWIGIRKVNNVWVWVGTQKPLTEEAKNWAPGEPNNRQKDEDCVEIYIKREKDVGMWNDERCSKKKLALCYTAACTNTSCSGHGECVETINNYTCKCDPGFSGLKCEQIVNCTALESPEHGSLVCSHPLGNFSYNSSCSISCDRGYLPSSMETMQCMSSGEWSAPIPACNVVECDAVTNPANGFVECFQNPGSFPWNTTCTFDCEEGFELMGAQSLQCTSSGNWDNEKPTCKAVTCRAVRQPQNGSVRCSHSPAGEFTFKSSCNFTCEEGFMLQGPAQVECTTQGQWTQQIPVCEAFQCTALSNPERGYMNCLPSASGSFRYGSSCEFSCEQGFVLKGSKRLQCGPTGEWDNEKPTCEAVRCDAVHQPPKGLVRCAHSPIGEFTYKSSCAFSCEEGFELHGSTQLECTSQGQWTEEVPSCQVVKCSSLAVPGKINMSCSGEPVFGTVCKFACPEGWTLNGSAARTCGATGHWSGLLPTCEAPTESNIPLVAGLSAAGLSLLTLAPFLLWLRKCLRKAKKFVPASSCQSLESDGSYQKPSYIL
The experiment is described as follows: Inhibition of MM6 cell adhesion to recombinant E-selectin by flow chamber assay. In outline:
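Wells coated overnight at 4 °C with recombinant soluble E-selectin (5 µg/mL in PBS with Ca2+/Mg2+). Background wells had no selectin. Compound in RPMI with 1% FCS and DMSO applied for 60 min, then washed. MM6 cells (1 × 10^6/mL, RPMI + 1% FCS) perfused at 1 dyn/cm2 shear for 4 min. Cells adhering ≥30 s were counted in four random fields in the first minute by phase-contrast video microscopy. Experiments run two or three times; IC50 by curve fitting.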

In the case of `CCCCCCCCCCOc1cc(OCCCCCCCCCC)cc(OCCCCCCN(c2ccc(C(=O)O)cc2)c2ccc(C(=O)O)cc2)c1`, the concentration for half-maximal inhibition (IC50) (as a rule, the concentration needed to halve the response being measured) came to 28 µM.

Turning to `CCCCCCCCCCOc1cc(OCCCCCCCCCC)cc(OCCCCCCON=C(c2ccc(C(=O)O)cc2)c2ccc(C(=O)O)cc2)c1`, the IC50 turned out to be 20 µM.
